This is an account of results in ChEMBL document CHEMBL1140994, “Ranking the selectivity of PubChem screening hits by activity-based protein profiling: MMP13 as a case study” (Bioorg Med Chem, 2009).

Calls of active or inactive are those of the source. The rule behind the calls is not given here.

Assay [1] addresses Collagenase 3 (Homo sapiens, UniProt P45452). Nature of the assay: Inhibition of human recombinant MMP13 by HxBPyne probe-based competitive activity based protein profiling assay.
In assay [2] the target is Methionine aminopeptidase 2 (Homo sapiens) (UniProt P50579). The assay is described as follows: Inhibition of human recombinant METAP2 at 200 uM by HxBPyne probe-based competitive activity based protein profiling assay in presence of 200 uM HxBpane competitor. In a few lines: (§1)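 Metalloprotease at 1.6 μM final in PBS, without liver proteome. HxBPyne probe cocktail 20 μM final, with inhibitor 200 μM or DMSO. Preincubated 30 min on ice, then irradiated 365 nm for 1 h on ice. Rhodamine-azide click chemistry, then SDS-PAGE and in-gel fluorescence scanning. Integrated band intensity expressed as % of DMSO control.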
Methionine aminopeptidase 2 (Homo sapiens), sequence (P50579 2-478 limits assumed): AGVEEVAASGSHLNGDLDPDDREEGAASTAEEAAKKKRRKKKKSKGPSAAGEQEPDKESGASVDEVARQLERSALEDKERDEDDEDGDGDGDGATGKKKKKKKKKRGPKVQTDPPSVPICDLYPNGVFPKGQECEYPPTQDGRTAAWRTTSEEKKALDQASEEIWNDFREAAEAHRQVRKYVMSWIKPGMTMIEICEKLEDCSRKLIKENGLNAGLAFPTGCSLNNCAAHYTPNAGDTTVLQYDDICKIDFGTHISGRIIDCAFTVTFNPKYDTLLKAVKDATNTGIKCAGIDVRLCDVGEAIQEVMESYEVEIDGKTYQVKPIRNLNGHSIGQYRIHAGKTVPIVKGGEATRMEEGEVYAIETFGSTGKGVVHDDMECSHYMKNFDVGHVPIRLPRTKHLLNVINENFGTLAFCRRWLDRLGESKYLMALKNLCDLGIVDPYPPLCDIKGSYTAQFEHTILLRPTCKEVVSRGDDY

For assay [3], the target named is Angiotensin-converting enzyme 2 (Homo sapiens) (UniProt Q9BYF1). Nature of the assay: Inhibition of human recombinant ACE2 at 200 uM by HxBPyne probe-based competitive activity based protein profiling assay in presence of 200 uM HxBpane competitor. In a few lines:
as §1

Assay [4] addresses Matrix metalloproteinase-24 (Homo sapiens) (UniProt Q9Y5R2). The assay is described as follows: Inhibition of human recombinant MMP24 at 200 uM by HxBPyne probe-based competitive activity based protein profiling assay in presence of 5 uM HxBpane competitor. In a few lines:
(§2)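 Recombinant enzyme at 0.5 μM final in mouse liver soluble proteome (1 mg protein/mL in PBS). HxBPyne probe cocktail 0.5 μM total final, with inhibitor 200 μM or DMSO. Preincubated 30 min on ice, then UV 365 nm for 1 h on ice. Rhodamine-azide click chemistry, 1 h RT in dark. SDS-PAGE with in-gel fluorescence; band intensity given as % of DMSO control.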

Assay [5] has as its target Matrix metalloproteinase-9 (Homo sapiens, UniProt P14780). Nature of the assay: Inhibition of human recombinant MMP9 at 200 uM by HxBP-Rh probe-based competitive activity based protein profiling assay in presence of 200 uM HxBP-alkyne. In a few lines: (§3)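 Enzyme 0.5 μM final, in PBS (ADAMTS4, neprilysin) or in 1 mg/mL mouse liver soluble proteome (MMP9). HxBP-Rh probe 0.5 μM final with 200 μM inhibitor or DMSO. Preincubated 30 min on ice, UV 365 nm 1 h on ice. Deglycosylated with PNGase F, then SDS-PAGE with fluorescence scanning. Activity given relative to DMSO control.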

The target in assay [6] is Matrilysin (Homo sapiens) (UniProt P09237). Nature of the assay: Inhibition of human recombinant MMP7 at 200 uM by HxBPyne probe-based competitive activity based protein profiling assay in presence of 5 uM HxBpane competitor. In a few lines:
as §2

The target in assay [7] is Matrix metalloproteinase-14 (Homo sapiens) (UniProt P50281). The assay is described as follows: Inhibition of human recombinant MMP14 at 200 uM by HxBPyne probe-based competitive activity based protein profiling assay in presence of 5 uM HxBpane competitor. In a few lines:
as §2

Assay [8] concerns the target T1, A disintegrin and metalloproteinase with thrombospondin motifs 5 (Homo sapiens) (UniProt Q9UNA0).
T1 sequence (whole entry): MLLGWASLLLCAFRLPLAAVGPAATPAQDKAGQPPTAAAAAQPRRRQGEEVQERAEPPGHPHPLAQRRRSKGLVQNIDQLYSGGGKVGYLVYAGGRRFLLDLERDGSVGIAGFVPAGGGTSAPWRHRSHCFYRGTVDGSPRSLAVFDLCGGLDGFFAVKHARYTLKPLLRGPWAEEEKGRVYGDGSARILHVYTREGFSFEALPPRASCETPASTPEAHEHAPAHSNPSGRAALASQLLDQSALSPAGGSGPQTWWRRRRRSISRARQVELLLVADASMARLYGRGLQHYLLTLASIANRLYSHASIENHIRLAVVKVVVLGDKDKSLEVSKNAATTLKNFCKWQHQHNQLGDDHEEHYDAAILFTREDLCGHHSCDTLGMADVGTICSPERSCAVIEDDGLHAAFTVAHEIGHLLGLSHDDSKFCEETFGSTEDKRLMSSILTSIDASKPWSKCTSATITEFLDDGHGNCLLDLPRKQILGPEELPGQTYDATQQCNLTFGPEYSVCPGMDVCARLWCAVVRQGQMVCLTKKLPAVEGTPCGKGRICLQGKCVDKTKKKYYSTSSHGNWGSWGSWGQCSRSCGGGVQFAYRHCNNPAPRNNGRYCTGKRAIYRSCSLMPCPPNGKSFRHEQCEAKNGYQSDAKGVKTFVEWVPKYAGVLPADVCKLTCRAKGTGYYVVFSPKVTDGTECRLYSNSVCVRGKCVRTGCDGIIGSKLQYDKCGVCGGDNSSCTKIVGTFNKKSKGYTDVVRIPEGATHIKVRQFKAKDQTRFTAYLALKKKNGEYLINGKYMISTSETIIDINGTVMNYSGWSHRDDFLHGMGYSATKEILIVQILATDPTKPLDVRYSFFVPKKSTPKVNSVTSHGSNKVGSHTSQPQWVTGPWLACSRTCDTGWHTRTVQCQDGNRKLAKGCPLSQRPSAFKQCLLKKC
Nature of the assay: Inhibition of human recombinant ADAMTS5 at 200 uM by HxBPyne probe-based competitive activity based protein profiling assay in presence of 5 uM HxBpane competitor. In a few lines: as §2

The target of assay [9] is Disintegrin and metalloproteinase domain-containing protein 12 (Homo sapiens) (UniProt O43184). Nature of the assay: Inhibition of human recombinant ADAM12 at 200 uM by HxBPyne probe-based competitive activity based protein profiling assay in presence of 200 uM HxBpane competitor. In a few lines: as §1
Disintegrin and metalloproteinase domain-containing protein 12 (Homo sapiens), sequence (O43184 whole entry, the tested form may be a part): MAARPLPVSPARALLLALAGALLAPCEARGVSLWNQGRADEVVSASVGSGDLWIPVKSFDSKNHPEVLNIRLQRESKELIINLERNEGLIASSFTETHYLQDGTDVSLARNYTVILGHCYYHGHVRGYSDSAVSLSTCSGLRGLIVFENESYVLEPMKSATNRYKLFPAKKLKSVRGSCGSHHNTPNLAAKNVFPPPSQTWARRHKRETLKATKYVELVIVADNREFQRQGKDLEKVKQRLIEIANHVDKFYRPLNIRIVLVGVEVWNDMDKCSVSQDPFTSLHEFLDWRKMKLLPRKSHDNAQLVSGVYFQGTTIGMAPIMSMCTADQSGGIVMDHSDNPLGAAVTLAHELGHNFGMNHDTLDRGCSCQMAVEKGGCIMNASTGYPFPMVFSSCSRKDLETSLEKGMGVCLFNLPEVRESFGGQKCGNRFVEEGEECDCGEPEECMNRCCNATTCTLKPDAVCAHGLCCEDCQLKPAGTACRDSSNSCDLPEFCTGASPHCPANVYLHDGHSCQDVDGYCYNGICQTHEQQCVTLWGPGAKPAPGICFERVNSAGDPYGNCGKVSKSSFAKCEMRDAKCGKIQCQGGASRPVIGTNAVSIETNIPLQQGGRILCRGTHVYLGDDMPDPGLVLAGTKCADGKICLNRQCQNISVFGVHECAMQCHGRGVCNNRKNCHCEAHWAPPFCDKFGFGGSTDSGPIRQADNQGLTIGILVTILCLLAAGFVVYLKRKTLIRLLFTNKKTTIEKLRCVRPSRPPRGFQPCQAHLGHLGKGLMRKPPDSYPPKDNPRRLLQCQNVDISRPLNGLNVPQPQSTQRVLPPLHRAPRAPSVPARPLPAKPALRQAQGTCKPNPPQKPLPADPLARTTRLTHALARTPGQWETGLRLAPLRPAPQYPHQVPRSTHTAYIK
The target of assay [10] is Neprilysin (Homo sapiens) (UniProt P08473). The assay is described as follows: Inhibition of human recombinant neprilysin at 200 uM by HxBP-Rh probe-based competitive activity based protein profiling assay in presence of 200 uM HxBP-alkyne. In a few lines:
as §3

The target in assay [11] is Neutrophil collagenase (Homo sapiens, UniProt P22894). The assay is described as follows: Inhibition of human recombinant MMP8 at 200 uM by HxBPyne probe-based competitive activity based protein profiling assay in presence of 5 uM HxBpane competitor. In a few lines: as §2
Neutrophil collagenase, sequence (P22894 101-467 limits assumed): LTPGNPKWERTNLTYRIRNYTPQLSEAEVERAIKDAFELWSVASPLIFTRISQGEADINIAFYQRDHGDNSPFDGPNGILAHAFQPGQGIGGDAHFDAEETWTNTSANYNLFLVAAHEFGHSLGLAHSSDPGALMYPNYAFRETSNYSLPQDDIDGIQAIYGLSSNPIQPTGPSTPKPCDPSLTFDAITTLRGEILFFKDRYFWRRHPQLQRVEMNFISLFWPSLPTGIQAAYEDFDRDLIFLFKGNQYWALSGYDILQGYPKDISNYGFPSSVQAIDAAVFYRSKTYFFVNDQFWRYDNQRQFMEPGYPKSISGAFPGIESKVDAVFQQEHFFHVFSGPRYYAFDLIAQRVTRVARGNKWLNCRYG
Assay [12] concerns the target Stromelysin-2 (Homo sapiens) (UniProt P09238). The assay is described as follows: Inhibition of human recombinant MMP10 at 200 uM by HxBPyne probe-based competitive activity based protein profiling assay in presence of 5 uM HxBpane competitor. In a few lines:
as §2

Assay [13] has as its target Matrix metalloproteinase-15 (Homo sapiens) (UniProt P51511). Nature of the assay: Inhibition of human recombinant MMP15 at 200 uM by HxBPyne probe-based competitive activity based protein profiling assay in presence of 5 uM HxBpane competitor. In a few lines:
as §2

Assay [14] addresses 72 kDa type IV collagenase (Homo sapiens) (UniProt P08253). The assay is described as follows: Inhibition of human recombinant MMP2 at 200 uM by HxBPyne probe-based competitive activity based protein profiling assay in presence of 5 uM HxBpane competitor. In a few lines: as §2
Assay [15] addresses Disintegrin and metalloproteinase domain-containing protein 10 (Homo sapiens) (UniProt O14672). Nature of the assay: Inhibition of human recombinant ADAM10 at 200 uM by HxBPyne probe-based competitive activity based protein profiling assay in presence of 5 uM HxBpane competitor. In a few lines: as §2
Assay [16] concerns the target Matrix metalloproteinase-16 (Homo sapiens) (UniProt P51512). Nature of the assay: Inhibition of human recombinant MMP16 at 200 uM by HxBPyne probe-based competitive activity based protein profiling assay in presence of 5 uM HxBpane competitor. In a few lines:
as §2

Matrix metalloproteinase-9, sequence (P14780 whole entry): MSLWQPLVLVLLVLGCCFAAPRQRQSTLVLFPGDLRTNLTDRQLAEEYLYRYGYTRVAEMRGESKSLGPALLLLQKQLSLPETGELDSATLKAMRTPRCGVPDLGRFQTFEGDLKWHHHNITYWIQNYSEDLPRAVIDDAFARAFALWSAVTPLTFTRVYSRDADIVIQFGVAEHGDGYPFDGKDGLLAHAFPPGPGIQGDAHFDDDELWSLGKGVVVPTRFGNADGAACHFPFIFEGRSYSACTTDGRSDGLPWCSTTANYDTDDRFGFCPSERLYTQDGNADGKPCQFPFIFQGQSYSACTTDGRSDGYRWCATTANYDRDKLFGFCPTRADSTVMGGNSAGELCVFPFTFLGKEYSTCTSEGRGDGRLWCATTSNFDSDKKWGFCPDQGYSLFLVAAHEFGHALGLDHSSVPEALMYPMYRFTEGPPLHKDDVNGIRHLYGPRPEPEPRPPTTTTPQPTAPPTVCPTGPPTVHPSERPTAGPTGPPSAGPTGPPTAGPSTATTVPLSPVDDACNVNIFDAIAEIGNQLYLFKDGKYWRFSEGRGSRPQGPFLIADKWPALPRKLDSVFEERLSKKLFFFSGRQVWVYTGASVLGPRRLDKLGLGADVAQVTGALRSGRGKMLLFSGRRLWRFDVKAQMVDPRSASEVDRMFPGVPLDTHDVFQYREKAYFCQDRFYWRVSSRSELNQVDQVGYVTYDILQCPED
Disintegrin and metalloproteinase domain-containing protein 10 (Homo sapiens), sequence (O14672 whole entry, the tested form may be a part): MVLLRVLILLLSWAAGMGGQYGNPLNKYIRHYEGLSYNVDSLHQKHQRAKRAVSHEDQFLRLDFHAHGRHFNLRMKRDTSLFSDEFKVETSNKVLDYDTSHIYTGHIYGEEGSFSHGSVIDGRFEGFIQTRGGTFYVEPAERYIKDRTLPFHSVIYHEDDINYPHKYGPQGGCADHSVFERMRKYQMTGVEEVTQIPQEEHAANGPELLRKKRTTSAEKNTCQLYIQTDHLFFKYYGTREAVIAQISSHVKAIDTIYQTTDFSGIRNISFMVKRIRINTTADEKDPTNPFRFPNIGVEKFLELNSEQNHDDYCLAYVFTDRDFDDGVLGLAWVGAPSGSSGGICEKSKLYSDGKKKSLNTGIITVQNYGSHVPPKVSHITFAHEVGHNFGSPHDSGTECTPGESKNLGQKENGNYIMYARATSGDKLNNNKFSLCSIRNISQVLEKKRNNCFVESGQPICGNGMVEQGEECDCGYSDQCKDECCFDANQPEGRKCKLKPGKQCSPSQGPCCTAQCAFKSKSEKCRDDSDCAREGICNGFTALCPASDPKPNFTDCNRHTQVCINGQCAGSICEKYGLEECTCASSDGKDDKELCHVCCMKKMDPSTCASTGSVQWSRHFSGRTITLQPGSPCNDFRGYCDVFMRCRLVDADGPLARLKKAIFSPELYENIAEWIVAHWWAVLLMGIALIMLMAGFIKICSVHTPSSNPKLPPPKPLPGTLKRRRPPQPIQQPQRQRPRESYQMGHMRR
72 kDa type IV collagenase (Homo sapiens), sequence (P08253 110-660 limits assumed): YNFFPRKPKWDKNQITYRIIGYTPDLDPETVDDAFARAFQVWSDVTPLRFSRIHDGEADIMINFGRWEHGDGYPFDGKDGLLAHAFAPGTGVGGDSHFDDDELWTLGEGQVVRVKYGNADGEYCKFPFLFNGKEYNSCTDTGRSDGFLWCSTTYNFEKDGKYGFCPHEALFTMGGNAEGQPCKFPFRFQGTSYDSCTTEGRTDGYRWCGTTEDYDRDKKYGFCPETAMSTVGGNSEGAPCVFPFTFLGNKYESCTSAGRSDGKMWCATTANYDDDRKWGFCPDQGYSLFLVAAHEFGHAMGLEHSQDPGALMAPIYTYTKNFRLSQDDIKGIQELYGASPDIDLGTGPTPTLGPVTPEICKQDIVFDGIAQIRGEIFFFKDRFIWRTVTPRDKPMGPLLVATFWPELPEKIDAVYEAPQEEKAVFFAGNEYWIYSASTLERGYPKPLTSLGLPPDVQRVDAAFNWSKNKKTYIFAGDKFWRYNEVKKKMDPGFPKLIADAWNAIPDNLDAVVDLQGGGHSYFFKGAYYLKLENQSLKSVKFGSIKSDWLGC
Matrix metalloproteinase-24 (Homo sapiens), sequence (Q9Y5R2 whole entry): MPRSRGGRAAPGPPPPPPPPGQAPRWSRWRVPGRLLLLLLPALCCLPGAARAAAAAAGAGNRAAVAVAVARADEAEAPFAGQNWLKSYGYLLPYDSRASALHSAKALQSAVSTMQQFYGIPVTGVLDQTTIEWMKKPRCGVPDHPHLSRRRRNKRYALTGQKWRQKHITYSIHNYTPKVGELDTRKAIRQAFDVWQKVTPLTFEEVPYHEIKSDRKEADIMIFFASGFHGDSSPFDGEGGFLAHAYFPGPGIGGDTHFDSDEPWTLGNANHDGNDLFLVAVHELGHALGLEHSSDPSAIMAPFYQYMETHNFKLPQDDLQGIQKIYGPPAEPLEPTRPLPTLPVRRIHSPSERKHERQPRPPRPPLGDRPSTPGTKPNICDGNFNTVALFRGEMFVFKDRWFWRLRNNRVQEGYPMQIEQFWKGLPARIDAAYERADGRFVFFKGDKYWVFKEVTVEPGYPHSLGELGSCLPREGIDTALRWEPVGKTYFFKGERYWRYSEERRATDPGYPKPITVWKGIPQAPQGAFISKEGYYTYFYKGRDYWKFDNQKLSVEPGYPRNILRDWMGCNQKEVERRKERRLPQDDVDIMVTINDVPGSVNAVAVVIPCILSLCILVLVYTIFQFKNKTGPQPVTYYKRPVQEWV
Matrix metalloproteinase-15 (Homo sapiens), sequence (P51511 132-669 limits assumed): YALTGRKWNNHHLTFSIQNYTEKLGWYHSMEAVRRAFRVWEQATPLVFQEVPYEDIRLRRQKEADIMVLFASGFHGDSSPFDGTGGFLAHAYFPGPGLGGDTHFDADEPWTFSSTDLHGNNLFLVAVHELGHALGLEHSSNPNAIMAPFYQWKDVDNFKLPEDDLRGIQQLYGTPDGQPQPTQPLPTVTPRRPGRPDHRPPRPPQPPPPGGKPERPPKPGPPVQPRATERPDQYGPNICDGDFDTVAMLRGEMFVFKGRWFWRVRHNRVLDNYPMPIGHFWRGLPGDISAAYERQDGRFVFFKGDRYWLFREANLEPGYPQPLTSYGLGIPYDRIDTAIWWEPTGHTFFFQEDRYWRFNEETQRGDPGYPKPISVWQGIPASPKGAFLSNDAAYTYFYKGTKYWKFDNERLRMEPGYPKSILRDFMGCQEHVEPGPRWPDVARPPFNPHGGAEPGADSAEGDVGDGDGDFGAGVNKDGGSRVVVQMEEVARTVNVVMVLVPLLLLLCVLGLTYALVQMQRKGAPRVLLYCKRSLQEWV

Broadly, the IC50 is the midpoint of a concentration-inhibition curve. Turning to `Oc1nc(SCc2ccc(Cl)cc2)nc2c1CCC2`, the IC50 in assay [1] was 3.8 µM. Besides, the result in assay [2], in assay [3], in assay [4], in assay [5], in assay [6] and in assay [7] was inactive. Further, the result in assay [8], in assay [9], in [10], in assay [11], in assay [12] and in assay [13] was inactive. Besides, the result in assay [14], in assay [15] and in assay [16] was inactive.
Take `COc1ccc(CSc2nc(C)cc(O)n2)cc1`: in assay [1], the IC50 was 20 µM. Besides, the result in assay [2], in assay [3], in assay [4], in assay [5], in assay [6] and in assay [7] was inactive. For the same compound, the result in [8], in [9], in assay [10], in assay [11], in assay [12] and in [13] was inactive. Also, the outcome in assay [14], in [15] and in [16] was inactive.
